Experimental data: ChEMBL document CHEMBL5661979, “Pharmacological inhibition of BMK1 suppresses tumor growth through promyelocytic leukemia protein” (Cancer Cell, 2010)
Calls of active or inactive are those of the source. The calls are words filed in the database; no cut-off is given here.

Experiments:
[1] = target: Serine/threonine-protein kinase Chk1 (Homo sapiens, UniProt O14757); test: Inhibition of CHK1 inactive site in human HeLa cells lysate pre incubated for 15 mins followed by ATP acyl phosphate probe addition and measured after 10 mins by LC-MS/MS analysis; type: subcellular
Sequence of Serine/threonine-protein kinase Chk1 (O14757 whole entry): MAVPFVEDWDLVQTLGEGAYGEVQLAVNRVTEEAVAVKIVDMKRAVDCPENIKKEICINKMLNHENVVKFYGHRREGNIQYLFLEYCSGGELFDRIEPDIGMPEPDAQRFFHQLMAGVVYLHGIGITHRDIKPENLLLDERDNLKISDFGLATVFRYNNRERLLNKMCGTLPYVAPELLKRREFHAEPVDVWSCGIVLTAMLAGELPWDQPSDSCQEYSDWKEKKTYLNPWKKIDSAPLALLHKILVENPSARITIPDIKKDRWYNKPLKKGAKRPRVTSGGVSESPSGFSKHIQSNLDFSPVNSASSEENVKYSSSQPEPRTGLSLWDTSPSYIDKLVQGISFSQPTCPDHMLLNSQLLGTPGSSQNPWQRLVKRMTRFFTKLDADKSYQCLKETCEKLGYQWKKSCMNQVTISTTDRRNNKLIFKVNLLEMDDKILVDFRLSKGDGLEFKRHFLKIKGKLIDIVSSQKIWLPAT

[2] = target: Mitogen-activated protein kinase 4 (Homo sapiens, UniProt P31152); test: Inhibition of ERK4 in human HeLa cells lysate pre incubated for 15 mins followed by ATP acyl phosphate probe addition and measured after 10 mins by LC-MS/MS analysis; type: subcellular
Sequence of Mitogen-activated protein kinase 4 (P31152 whole entry): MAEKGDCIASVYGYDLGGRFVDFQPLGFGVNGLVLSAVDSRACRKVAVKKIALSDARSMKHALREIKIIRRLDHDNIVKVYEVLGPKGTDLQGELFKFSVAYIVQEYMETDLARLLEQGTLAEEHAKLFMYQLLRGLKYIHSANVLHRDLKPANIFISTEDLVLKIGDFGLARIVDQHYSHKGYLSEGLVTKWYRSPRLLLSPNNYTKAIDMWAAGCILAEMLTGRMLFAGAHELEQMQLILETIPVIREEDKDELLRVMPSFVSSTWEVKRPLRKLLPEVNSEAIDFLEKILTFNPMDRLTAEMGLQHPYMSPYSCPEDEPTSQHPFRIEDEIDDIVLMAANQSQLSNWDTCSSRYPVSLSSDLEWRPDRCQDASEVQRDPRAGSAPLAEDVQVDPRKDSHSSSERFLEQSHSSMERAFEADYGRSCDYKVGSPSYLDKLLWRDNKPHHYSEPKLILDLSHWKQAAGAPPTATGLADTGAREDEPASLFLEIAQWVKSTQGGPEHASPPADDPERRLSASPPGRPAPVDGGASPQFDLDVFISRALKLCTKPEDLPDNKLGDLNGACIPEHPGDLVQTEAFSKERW

[3] = target: Mitogen-activated protein kinase 14 (Homo sapiens, UniProt Q16539); test: Inhibition of P38a in human HeLa cells lysate pre incubated for 15 mins followed by ATP acyl phosphate probe addition and measured after 10 mins by LC-MS/MS analysis; type: subcellular
Sequence of Mitogen-activated protein kinase 14 (Q16539 whole entry): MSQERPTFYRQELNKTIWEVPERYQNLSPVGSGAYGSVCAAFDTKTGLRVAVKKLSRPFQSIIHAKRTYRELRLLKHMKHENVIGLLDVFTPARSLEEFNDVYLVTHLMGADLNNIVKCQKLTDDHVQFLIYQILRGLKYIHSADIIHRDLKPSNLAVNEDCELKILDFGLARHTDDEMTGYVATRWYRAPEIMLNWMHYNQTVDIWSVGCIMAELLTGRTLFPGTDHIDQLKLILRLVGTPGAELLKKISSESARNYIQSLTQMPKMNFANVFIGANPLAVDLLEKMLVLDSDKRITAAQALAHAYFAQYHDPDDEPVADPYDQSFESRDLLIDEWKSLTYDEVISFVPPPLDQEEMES

[4] = target: T1, Phosphatidylinositol 5-phosphate 4-kinase type-2 alpha (Homo sapiens, UniProt P48426); test: Inhibition of PIP5K2A in human HeLa cells lysate pre incubated for 15 mins followed by ATP acyl phosphate probe addition and measured after 10 mins by LC-MS/MS analysis; type: subcellular
T1 sequence (P48426 whole entry): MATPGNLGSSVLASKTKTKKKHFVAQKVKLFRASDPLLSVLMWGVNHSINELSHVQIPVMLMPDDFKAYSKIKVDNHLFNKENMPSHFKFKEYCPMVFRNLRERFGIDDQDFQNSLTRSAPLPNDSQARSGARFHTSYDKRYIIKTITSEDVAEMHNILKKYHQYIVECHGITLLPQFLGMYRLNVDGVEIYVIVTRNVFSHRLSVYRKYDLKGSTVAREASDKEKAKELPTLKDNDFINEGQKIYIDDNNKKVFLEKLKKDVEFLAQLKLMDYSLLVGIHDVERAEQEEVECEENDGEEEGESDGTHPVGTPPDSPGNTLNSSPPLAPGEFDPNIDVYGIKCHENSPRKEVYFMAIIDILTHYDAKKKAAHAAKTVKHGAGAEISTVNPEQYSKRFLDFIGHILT

[5] = target: Cyclin-dependent kinase 12 (Homo sapiens, UniProt Q9NYV4); test: Inhibition of CRK7 in human HeLa cells lysate pre incubated for 15 mins followed by ADP acyl phosphate probe addition and measured after 10 mins by LC-MS/MS analysis; type: subcellular
[6] = target: Mitogen-activated protein kinase kinase kinase 1 (Homo sapiens, UniProt Q13233); test: Inhibition of MAP3K1 in human HeLa cells lysate pre incubated for 15 mins followed by ADP acyl phosphate probe addition and measured after 10 mins by LC-MS/MS analysis; type: subcellular
Sequence of Mitogen-activated protein kinase kinase kinase 1 (Q13233 whole entry, the tested form may be a part): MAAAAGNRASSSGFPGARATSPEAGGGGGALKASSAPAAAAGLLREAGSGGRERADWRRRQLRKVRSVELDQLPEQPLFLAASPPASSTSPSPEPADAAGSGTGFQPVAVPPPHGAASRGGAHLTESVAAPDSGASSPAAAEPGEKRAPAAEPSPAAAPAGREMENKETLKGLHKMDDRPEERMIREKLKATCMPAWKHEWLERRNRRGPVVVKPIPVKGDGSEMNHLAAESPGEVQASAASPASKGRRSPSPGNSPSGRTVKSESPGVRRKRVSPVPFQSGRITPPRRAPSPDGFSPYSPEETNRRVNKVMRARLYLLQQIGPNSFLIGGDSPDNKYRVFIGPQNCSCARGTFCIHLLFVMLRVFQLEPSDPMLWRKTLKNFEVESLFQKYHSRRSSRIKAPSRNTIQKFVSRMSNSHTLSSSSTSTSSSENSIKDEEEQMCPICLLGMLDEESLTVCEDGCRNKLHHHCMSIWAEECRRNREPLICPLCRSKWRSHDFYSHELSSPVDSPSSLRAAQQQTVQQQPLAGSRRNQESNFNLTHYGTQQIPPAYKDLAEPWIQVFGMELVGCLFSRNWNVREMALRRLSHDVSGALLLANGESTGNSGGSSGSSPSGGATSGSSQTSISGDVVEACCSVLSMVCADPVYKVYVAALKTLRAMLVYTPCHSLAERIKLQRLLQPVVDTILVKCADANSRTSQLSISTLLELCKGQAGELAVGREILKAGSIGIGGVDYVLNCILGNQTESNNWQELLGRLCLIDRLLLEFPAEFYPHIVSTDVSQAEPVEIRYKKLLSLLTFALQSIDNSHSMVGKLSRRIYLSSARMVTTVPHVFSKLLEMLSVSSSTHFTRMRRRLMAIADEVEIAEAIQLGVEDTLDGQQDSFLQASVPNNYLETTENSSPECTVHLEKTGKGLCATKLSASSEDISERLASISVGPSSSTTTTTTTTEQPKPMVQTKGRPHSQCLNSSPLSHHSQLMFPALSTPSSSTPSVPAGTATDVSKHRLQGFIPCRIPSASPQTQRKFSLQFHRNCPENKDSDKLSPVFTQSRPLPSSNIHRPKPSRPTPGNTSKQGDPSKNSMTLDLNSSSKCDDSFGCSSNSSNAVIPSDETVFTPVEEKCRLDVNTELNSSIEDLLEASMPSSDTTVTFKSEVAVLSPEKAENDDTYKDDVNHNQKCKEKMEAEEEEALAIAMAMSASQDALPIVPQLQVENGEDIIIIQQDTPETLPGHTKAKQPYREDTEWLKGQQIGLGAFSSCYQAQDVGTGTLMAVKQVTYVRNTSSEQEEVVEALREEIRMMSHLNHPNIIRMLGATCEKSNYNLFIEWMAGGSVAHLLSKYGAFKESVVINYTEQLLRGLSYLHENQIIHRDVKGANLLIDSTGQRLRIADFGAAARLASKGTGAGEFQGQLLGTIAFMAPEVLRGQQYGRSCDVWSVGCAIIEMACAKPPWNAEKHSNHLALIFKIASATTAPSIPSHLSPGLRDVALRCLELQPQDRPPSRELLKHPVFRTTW

[7] = target: T2, Ribosomal protein S6 kinase alpha-5 (Homo sapiens, UniProt O75582); test: Inhibition of MSK1 domain 1 K1 site in human HeLa cells lysate pre incubated for 15 mins followed by ADP acyl phosphate probe addition and measured after 10 mins by LC-MS/MS analysis; type: subcellular
Target sequence in this assay (O75582 whole entry, the tested form may be a part): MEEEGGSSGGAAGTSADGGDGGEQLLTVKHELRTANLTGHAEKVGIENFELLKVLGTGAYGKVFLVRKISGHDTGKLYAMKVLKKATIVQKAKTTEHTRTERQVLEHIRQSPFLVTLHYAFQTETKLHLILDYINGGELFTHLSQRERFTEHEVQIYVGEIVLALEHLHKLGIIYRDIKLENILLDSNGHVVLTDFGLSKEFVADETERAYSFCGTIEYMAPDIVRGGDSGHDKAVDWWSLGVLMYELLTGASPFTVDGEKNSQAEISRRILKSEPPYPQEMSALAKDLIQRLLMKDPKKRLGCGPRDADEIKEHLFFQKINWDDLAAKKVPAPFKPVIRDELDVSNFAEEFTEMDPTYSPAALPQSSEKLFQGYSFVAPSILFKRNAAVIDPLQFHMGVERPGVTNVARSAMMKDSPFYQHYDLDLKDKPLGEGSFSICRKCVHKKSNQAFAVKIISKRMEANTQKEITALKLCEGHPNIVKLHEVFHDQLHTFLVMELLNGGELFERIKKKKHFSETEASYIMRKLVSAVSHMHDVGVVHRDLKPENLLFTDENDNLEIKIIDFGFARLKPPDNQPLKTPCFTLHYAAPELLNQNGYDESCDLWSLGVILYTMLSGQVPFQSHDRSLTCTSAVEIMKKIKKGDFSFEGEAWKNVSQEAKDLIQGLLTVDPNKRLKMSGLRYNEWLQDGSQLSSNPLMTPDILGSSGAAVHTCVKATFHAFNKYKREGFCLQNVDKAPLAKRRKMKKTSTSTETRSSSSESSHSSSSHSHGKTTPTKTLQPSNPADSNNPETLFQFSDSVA

[8] = target: T1, Phosphatidylinositol 5-phosphate 4-kinase type-2 alpha; test: Inhibition of PIP5K2A LIP1 site in human HeLa cells lysate pre incubated for 15 mins followed by ADP acyl phosphate probe addition and measured after 10 mins by LC-MS/MS analysis; type: subcellular
[9] = target: Mitogen-activated protein kinase kinase kinase 2 (Homo sapiens) (UniProt Q9Y2U5); test: Inhibition of MAP3K2 in human HeLa cells lysate at 50 uM pre incubated for 15 mins followed by ADP acyl phosphate probe addition and measured after 10 mins by LC-MS/MS analysis relative to control; type: subcellular; details: time 25.0 min
Sequence of Mitogen-activated protein kinase kinase kinase 2 (Homo sapiens) (Q9Y2U5 whole entry, the tested form may be a part): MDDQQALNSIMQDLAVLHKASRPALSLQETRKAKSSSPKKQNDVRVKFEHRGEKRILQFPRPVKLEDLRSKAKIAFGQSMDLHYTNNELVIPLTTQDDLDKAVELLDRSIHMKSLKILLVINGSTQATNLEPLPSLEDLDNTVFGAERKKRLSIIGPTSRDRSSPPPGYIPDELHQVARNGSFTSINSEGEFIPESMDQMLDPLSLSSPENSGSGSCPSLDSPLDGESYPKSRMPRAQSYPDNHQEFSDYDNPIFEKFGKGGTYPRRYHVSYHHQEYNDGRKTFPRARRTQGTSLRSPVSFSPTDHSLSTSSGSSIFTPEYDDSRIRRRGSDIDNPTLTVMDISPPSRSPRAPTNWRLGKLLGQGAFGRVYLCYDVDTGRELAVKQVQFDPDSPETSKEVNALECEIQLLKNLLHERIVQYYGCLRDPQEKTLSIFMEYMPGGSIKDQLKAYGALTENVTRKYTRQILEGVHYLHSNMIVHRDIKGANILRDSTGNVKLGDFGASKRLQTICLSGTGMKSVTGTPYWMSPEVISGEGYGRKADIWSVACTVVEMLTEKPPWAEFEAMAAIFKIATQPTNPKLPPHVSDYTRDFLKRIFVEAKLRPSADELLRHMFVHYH

[10] = target: T2, Ribosomal protein S6 kinase alpha-5; test: Inhibition of MSK1 domain 1 K1 site in human HeLa cells lysate at 2 uM pre incubated for 15 mins followed by ADP acyl phosphate probe addition and measured after 10 mins by LC-MS/MS analysis relative to control; type: subcellular; details: time 25.0 min
Target sequence in this assay (O75582 whole entry, looked up, the tested form may be a part): as the sequence (O75582 whole entry, the tested form may be a part) above

[11] = target: T3, Serine/threonine-protein kinase A-Raf (Homo sapiens) (UniProt P10398); test: Inhibition of ARAF in human HeLa cells lysate at 50 uM pre incubated for 15 mins followed by ATP acyl phosphate probe addition and measured after 10 mins by LC-MS/MS analysis relative to control; type: subcellular; details: time 25.0 min
T3 sequence (whole entry): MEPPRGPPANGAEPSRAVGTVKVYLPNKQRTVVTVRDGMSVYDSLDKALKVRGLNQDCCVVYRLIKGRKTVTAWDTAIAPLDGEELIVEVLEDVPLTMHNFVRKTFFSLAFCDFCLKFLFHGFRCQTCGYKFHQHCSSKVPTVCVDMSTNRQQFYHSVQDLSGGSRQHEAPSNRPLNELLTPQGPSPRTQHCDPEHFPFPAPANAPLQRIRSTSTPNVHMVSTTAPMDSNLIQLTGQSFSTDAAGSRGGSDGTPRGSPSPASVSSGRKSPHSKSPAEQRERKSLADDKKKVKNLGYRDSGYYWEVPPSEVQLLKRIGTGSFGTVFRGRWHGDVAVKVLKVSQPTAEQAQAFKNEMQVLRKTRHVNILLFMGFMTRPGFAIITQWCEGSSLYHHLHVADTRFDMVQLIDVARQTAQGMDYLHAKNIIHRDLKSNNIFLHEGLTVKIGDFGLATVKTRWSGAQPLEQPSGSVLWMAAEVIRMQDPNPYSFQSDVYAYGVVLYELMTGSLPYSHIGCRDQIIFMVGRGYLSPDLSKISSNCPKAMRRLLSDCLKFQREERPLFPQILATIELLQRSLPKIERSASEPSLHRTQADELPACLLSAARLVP
Outline: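 KiNativ-type profiling in HeLa lysate (5 mg/mL total protein). Lysate preincubated 15 min with inhibitor at 50, 10, 2, 0.8 or 0 μM, then ATP or ADP acylphosphate probe added (5 μM final) for 10 min. Reaction stopped with urea and analysed by targeted MS, using up to four fragment ions per kinase peptide-probe conjugate. % inhibition calculated against untreated lysate. Duplicate reactions.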

[12] = target: Ribosomal protein S6 kinase beta-1 (Homo sapiens, UniProt P23443); test: Inhibition of P70S6K in human HeLa cells lysate at 50 uM pre incubated for 15 mins followed by ATP acyl phosphate probe addition and measured after 10 mins by LC-MS/MS analysis relative to control; type: subcellular; details: time 25.0 min
Sequence of Ribosomal protein S6 kinase beta-1 (P23443 whole entry, looked up): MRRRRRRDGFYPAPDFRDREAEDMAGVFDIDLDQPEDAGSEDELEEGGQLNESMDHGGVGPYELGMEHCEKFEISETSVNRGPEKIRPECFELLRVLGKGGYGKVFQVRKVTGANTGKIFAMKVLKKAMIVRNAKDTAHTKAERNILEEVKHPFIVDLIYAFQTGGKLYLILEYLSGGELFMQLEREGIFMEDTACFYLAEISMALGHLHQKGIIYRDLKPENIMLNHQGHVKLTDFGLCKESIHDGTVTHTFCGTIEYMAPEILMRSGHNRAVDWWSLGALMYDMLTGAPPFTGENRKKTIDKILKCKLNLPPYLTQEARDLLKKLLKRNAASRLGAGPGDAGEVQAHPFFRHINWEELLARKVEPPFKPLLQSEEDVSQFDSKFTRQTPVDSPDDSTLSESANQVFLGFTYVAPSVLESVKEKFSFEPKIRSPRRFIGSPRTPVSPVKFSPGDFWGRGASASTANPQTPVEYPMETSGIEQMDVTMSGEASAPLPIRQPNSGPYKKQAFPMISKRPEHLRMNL

[13] = Inhibition of MAP3K2/3 in human HeLa cells lysate at 50 uM pre incubated for 15 mins followed by ATP acyl phosphate probe addition and measured after 10 mins by LC-MS/MS analysis relative to control; details: 25 min, condition cancer
[14] = target: Ribosomal protein S6 kinase alpha-3 (Homo sapiens, UniProt P51812); test: Inhibition of RSK2 domain 1 active form in human HeLa cells lysate at 2 uM pre incubated for 15 mins followed by ATP acyl phosphate probe addition and measured after 10 mins by LC-MS/MS analysis relative to control; type: subcellular; details: time 25.0 min
[15] = Plasma concentration in Sprague-Dawley rat at 2 mg/kg, po measured after 8 hrs by LC-MS/MS analysis; type: ADME, organism-based
[16] = tested on: HeLa; test: Antitumor activity against human HeLa cells xenografted in NOD/SCID mouse assessed as reduction tumor growth at 50 mg/kg, ip administered on day 14 post implantation measured after 28 days; type: functional, organism-based; details: time 14.0 day
Outline: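 HeLa cells (5×10^5, in DMEM) were injected s.c. into the right flank of 6-week-old Nod/Scid mice on day 0. Dosing was 50 mg/kg i.p. twice daily, starting on day 1, 7 or 14 and continuing to day 28; controls received carrier. 6 mice per treated group. Tumors were measured every 2–3 days.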

## CCOc1cc(N2CCC(O)CC2)ccc1Nc1ncc2c(n1)N(C)c1ccccc1C(=O)N2C
[1]
  IC50: > 50 µM
[2]
  IC50: > 50 µM
[3]
  IC50: > 50 µM
[4]
  IC50: > 50 µM
[5]
  IC50: > 50 µM
[6]
  IC50: > 50 µM
[7]
  IC50: > 50 µM
[8]
  IC50: > 50 µM
[9]
  inhibition: 3.7%
[10]
  inhibition: 28%
[11]
  inhibition: 4.3%
[12]
  inhibition: -3.8%
[13]
  inhibition at 50 µM: -8.7%
[14]
  inhibition: 8.2%
[15]
  concentration at 8 h: 34 nM
[16]
  Activity: Active
